Active and inactive are the calls of the source.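 The calls were made as follows: active = inhibition of at least 50% against any of four protein arginine deiminase enzymes; inactive = the rest.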
Key:
Experiment in all cases: PAD1-4 inhibition by competitive ABPP, late-stage follow-up, orthogonal assay for PAD4 inhibitor project, biochemical, fluorescence, gel-based ABPP, HTS hits (AID 588487)
[1] = biological target: Protein-arginine deiminase type-2 (Homo sapiens) (UniProt Q9Y2J8); details: recombinant PAD1-4, gel-based ABPP, RFA probe fluorescence; PAD2; at 10 µM; active compounds read high
Chain of Protein-arginine deiminase type-2 (Homo sapiens) (Q9Y2J8 whole entry, looked up): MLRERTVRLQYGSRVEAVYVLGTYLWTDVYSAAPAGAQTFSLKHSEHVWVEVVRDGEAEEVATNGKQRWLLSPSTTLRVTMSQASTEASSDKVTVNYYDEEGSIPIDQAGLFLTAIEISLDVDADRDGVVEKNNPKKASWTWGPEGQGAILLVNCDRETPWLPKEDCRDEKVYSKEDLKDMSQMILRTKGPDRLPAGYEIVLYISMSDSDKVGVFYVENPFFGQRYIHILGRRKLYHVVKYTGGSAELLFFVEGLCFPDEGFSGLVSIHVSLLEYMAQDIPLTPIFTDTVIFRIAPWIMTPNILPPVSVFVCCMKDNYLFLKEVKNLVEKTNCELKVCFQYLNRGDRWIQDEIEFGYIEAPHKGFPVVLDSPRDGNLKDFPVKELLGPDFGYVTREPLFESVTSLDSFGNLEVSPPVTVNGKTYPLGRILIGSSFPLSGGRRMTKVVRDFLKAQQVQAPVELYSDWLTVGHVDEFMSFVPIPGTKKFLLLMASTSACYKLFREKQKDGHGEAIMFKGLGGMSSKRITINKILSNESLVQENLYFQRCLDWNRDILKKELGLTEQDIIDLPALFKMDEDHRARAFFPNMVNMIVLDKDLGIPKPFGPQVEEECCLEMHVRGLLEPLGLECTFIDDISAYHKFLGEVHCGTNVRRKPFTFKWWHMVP
Procedure, shortened: (§1)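 System: Recombinant PAD1, PAD2, PAD3 or PAD4 | Input: PAD enzyme 10 µM | Probe or stimulus: RFA fluorescent probe at 1 µM | Compound: One 10 µM dose per compound | Schedule: 15 min compound pre-incubation plus 30 min probe step, 37 °C | Detection: in-gel fluorescence scan of probe-labeled PAD band after SDS-PAGE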

[2] = biological target: Protein-arginine deiminase type-4 (Homo sapiens) (UniProt Q9UM07); details: recombinant PAD1-4, gel-based ABPP, RFA probe fluorescence; PAD4; at 10 µM; active compounds read high
Chain of Protein-arginine deiminase type-4 (Homo sapiens) (Q9UM07 whole entry, looked up): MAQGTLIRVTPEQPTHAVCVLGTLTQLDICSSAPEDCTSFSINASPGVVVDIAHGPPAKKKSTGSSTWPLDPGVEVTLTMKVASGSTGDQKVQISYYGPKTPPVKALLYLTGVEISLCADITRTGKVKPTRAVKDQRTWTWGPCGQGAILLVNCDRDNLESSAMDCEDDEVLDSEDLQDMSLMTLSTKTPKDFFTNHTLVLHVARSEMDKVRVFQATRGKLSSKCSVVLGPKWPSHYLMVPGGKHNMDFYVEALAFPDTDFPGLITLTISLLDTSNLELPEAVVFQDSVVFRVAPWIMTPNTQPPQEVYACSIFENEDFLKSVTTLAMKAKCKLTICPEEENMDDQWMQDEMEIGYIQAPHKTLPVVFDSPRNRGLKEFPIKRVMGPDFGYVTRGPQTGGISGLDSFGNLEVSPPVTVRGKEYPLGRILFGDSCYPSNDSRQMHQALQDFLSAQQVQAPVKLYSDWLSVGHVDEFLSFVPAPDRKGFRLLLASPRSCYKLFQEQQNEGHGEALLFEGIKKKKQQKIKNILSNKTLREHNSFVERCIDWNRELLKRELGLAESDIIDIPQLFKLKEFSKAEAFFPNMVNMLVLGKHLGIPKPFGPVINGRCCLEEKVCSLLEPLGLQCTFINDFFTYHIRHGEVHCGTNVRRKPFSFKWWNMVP
Procedure, shortened: as §1

[3] = biological target: Protein-arginine deiminase type-3 (Homo sapiens) (UniProt Q9ULW8); details: recombinant PAD1-4, gel-based ABPP, RFA probe fluorescence; PAD3; at 10 µM; active compounds read high
Chain of Protein-arginine deiminase type-3 (Homo sapiens) (Q9ULW8 whole entry, looked up): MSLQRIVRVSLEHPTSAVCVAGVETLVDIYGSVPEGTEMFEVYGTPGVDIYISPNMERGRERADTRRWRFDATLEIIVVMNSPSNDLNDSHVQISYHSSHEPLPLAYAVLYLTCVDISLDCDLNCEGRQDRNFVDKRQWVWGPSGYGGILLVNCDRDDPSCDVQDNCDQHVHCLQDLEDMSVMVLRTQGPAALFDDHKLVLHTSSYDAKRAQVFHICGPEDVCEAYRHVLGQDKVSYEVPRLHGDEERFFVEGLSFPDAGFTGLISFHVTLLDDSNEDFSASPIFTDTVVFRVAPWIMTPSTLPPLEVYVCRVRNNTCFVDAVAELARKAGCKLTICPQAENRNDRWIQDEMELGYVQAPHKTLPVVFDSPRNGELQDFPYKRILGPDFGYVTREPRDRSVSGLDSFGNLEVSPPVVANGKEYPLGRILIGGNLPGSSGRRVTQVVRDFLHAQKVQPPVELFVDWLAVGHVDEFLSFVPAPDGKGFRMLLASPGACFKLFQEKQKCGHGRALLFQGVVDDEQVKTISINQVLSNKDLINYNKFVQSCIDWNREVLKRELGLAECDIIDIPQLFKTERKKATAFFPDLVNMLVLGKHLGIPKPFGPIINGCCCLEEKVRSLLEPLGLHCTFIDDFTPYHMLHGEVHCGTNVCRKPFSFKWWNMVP
Procedure, shortened: as §1

[4] = biological target: Protein-arginine deiminase type-1 (Homo sapiens) (UniProt Q9ULC6); details: recombinant PAD1-4, gel-based ABPP, RFA probe fluorescence; PAD1; at 10 µM; active compounds read high
Chain of Protein-arginine deiminase type-1 (Homo sapiens) (Q9ULC6 whole entry, looked up): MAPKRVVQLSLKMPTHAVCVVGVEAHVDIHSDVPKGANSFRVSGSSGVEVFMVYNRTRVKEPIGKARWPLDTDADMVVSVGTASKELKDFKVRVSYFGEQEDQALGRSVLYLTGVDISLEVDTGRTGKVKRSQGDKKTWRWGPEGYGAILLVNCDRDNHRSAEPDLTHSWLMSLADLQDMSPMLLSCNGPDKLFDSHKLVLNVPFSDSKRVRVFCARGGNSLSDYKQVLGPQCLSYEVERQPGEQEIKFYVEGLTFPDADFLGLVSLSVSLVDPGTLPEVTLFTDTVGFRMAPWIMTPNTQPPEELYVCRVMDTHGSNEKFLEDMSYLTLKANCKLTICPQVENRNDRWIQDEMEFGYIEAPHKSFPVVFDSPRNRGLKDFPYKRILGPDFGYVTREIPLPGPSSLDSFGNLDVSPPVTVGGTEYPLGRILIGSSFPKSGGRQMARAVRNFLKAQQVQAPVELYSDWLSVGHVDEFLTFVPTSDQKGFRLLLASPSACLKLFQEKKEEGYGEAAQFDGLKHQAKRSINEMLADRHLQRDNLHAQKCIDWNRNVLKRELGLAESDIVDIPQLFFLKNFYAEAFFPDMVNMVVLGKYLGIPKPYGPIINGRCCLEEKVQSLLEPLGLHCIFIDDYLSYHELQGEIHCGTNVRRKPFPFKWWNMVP
Procedure, shortened: as §1

Row | SMILES | inhibition [1] | inhibition [2] | inhibition [3] | inhibition [4]
1 | O=C(O)c1[nH]c2ccccc2c1-c1ccccc1 | 14% (inactive) | 40% (inactive) | 10% (inactive) | 17% (inactive)
2 | Cc1c(C(=O)N2CCCCC2)c(S(=O)(=O)N2CCN(c3ccc(Cl)cc3)CC2)c(C)n1C | 6% (inactive) | 67% | 26% (inactive) | -25% (inactive)
3 | Cc1ccc(-c2nc3sc(C#N)c(N)n3c(=O)c2C#N)cc1 | 16% (inactive) | 38% (inactive) | 31% (inactive) | 32% (inactive)
4 | Cn1c(SCC(=O)N/N=C/C=C/c2ccco2)nc2ccccc21 | 41% (inactive) | 38% (inactive) | -13% (inactive) | 14% (inactive)
5 | COc1ccc(CCNC(=O)COC(=O)c2ccc(C)s2)cc1 | 40% (inactive) | 72% | -38% (inactive) | -2% (inactive)
6 | Cc1cc(C)c(C#N)c(Sc2ccccc2N)n1 | 38% (inactive) | 6% (inactive) | 5% (inactive) | 36% (inactive)
7 | COc1ccc(-c2nc(C(=O)NCCCN3CCOCC3)cc3c2[nH]c2ccccc23)cc1OC | 18% (inactive) | 10% (inactive) | -12% (inactive) | 30% (inactive)
8 | COc1ccc(CCNC(=O)c2c[nH]c3ccc(F)cc3c2=O)cc1OC | 35% (inactive) | 33% (inactive) | 23% (inactive) | -15% (inactive)
9 | COc1cccc(NC(=O)CN(C)C(=O)C23CC4CC(CC(Cl)(C4)C2)C3)c1 | 17% (inactive) | 60% | 13% (inactive) | 13% (inactive)
10 | O=[N+]([O-])c1ccc2nc(-c3ccccc3)n(OCc3ccc(Cl)cc3)c2c1 | 36% (inactive) | -3% (inactive) | 36% (inactive) | 3% (inactive)
11 | CC(=O)Nc1c2c3c(cccc3n(C)c1=O)C(=O)c1ccccc1-2 | 37% (inactive) | 28% (inactive) | 32% (inactive) | -5% (inactive)
12 | COc1cccc2cc(C(=O)NC3CC(C)(C)NC(C)(C)C3)c(=O)oc12 | 7% (inactive) | 31% (inactive) | 66% | 15% (inactive)
13 | Cc1ccc(C2=NN=C(NC(=O)CSc3nncn3C)SC2)cc1 | 1% (inactive) | 26% (inactive) | 32% (inactive) | 16% (inactive)
14 | Cc1cc(C)cc(NC(=S)/C(=C(\[O-])c2ccc(Cl)s2)[n+]2cccc(C)c2)c1 | 50% | -8% (inactive) | 28% (inactive) | -1% (inactive)
15 | CCOc1c(Br)cc(/C=C2\C(=O)N(CCC#N)N=C2C)cc1OC | 25% (inactive) | 52% | 15% (inactive) | 45% (inactive)
16 | COc1ccc(S(=O)(=O)Nc2ccccc2C)cc1 | 57% | 57% | -13% (inactive) | 23% (inactive)

Next, values leading:

Row | inhibition [1] | inhibition [2] | inhibition [3] | inhibition [4] | SMILES
17 | 28% (inactive) | 53% | -34% (inactive) | 74% | Cc1nn(-c2cccc(Cl)c2)c2c1C(c1cccnc1)C(C#N)=C(N)O2 (configuration not stated)
18 | 24% (inactive) | -38% (inactive) | 24% (inactive) | 43% (inactive) | CCN(Cc1ccc2c(c1)OCCO2)C(=O)CSc1nc(C)nc2sc(C)c(C)c12
19 | 67% | 19% (inactive) | 31% (inactive) | 21% (inactive) | Cc1ccc(CNC(=O)c2ccc(C)c(S(=O)(=O)N3CCCCC3)c2)cc1
20 | 44% (inactive) | 55% | -24% (inactive) | 30% (inactive) | COc1ccc(/C=N/Nc2nncn2N)cc1Br
21 | -16% (inactive) | -53% (inactive) | 31% (inactive) | 41% (inactive) | O=C(CN1CCCCCC1)Nc1ccc(Br)cc1Br
22 | 61% | 41% (inactive) | -58% (inactive) | 33% (inactive) | CN(C)CCCNc1cn[nH]c(=O)c1Cl
23 | 53% | 35% (inactive) | 32% (inactive) | 58% | COc1ccc(-c2cc(=O)[nH][nH]2)cc1
